Records with an inconclusive call do not appear.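 The calls were made as follows, unless noted: active = RAM network inhibition above 8.4% in each of two replicates, 3 SD over the compound average; inconclusive = above 8.4% inhibition in only one replicate; inactive = 8.4% inhibition or less in each replicate.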
Tests used:
[1] = OD615 S. cerevisiae growth inhibition, permissive medium, pilot counter-assay, permissive growth control for S. cerevisiae lifespan shortening project (AID 705;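 active = growth inhibition above 25% in both replicates, a cutoff set 3 SD above the mean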); details: OD615, 24 h, at 10 µM, hits give high values
Method in brief: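 System: engineered DeaD yeast; Medium: permissive raffinose/galactose medium; Compound dosing: 10 µM single dose, 0.25% DMSO; Incubation: 4 h cell pre-growth, 24 h exposure at 30 °C; Technique: OD at 615 nm; Evaluation: growth inhibition from lowered OD615 after 24 h.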

[2] = Restrictive medium S. cerevisiae growth inhibition, OD615, pilot screen of yeast lifespan reduction project, restrictive growth control (AID 706;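 active = growth inhibition above a set limit, 3 SD over mean compound inhibition, in both replicates, cut at about 43% in these data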;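 also: modified DeaD lifespan yeast strain shifted to restrictive glucose medium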); details: OD615, 48 h, at 10 µM, hits give high values
Method in brief: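 Material: modified S. cerevisiae; buffer or medium: CSMM-D glucose medium; doses: one concentration, 10 µM final, 0.25% DMSO; incubation: 48 h compound exposure at 30 °C; detection: optical density at 615 nm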

[3] = viability gain of MRP-1-high H69AR cells under doxorubicin, pilot screen, MRP-1 activator project, CellTiter-Glo, duplicate (AID 807;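 active = viability increase at or above a cutoff of the median across tested compounds plus 3 SD, cut at about 8.5% in these data, passing the limit was not always enough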;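 also: compound pretreatment 18-22 h then 72 h combined with doxorubicin; 0% = doxorubicin alone and 100% = vehicle without doxorubicin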); details: H69AR viability with doxorubicin, CellTiter-Glo luminescence; at 10 µM; hits give high values
[4] = growth suppression of beta-catenin knockout HCT116, pilot screen, human colon tumor cells (AID 823;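 active = cell viability at or below a set limit in both duplicate runs, the limit being the all-compound median minus 4 SD, cut at about 23% in these data, passing the limit was not always enough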;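 also: 0% = wells killed by 20 µM Hyamine and 100% = untreated DMSO cell wells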); details: CellTiter-Glo, 60 h, at 10 µM, hits give low values
[5] = growth suppression of PTEN-deleted HCT116, pilot screen, cell-based, HCT116 clonal line, CellTiter-Glo (AID 824;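 active = viability at or below 27.92% in each of two runs, the all-compound median minus 4 SD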;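 also: 0% = 20 µM Hyamine control and 100% = vehicle cell control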); details: 60 h, at 10 µM, hits give low values
[6] = inhibitors of the yeast RAM network, pilot screen, dse1pr::URA3 reporter, 5-FOA selection (AID 869;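 active = inhibition over a set limit, the all-compound mean plus 3 SD, in both replicate runs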;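 also: 0% = DMSO wells with no growth and 100% = 10 µM 1-NA-PP1 with full growth; RAM network block rescues cells from 5-FOA so hits raise OD615 growth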); details: S. cerevisiae dse1pr::URA3 5-FOA growth, OD615, 2 d; at 10 µM; hits give high values; strain carries analog-sensitive mutant Cbk1 kinase
[7] = RAM signaling pathway blockade in yeast – S. cerevisiae, Pdr1DBD-CYC8 efflux-inhibited sensitized strain, primary screen (AID 1298);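 also: 0% = DMSO untreated cells without growth and 100% = 10 µM 1-NA-PP1 full growth; higher means more yeast growth rescued from 5-FOA killing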; details: S. cerevisiae cbk1-as DSE1-URA3 strain, 5-FOA growth OD615, 2 d; at 50 µM; hits give high values

Cc1ccc(-c2nc(CS(=O)(=O)CC(=O)N3CCCCCC3)c(C)o2)cc1
inactive: growth inhibition [1] -2.76% | growth inhibition [2] 0.63% | viability increase [3] -1.22% | viability [4] 50% | viability [5] 70.6% | inhibition [6] 0.26% | RAM network inhibition [7] 4.22%

Cn1c(SCC(=O)NCC2CCCO2)nc2c([nH]c3ccccc32)c1=O (stereo not drawn)
inactive: growth inhibition [1] 2.66% | growth inhibition [2] -9.87% | viability increase [3] -5.32% | viability [4] 90.5% | viability [5] 91.7% | inhibition [6] 0.065% | RAM network inhibition [7] 2.79%

COC(=O)CC1=C(C)C(=O)CC2C(C)(C)CCCC12C (stereo not drawn)
inactive: growth inhibition [1] 4.86% | growth inhibition [2] -8.22% | viability increase [3] 1.01% | viability [4] 85.6% | viability [5] 94% | inhibition [6] 1.27% | RAM network inhibition [7] 4.48%

Cn1cnc2c1c(=O)n(Cc1ccccc1)c(=O)n2C
inactive: growth inhibition [1] -14.8% | growth inhibition [2] -14.2% | viability increase [3] -1.66% | viability [4] 106% | viability [5] 97% | inhibition [6] 3.59% | RAM network inhibition [7] 0.42%

O=C(CCN1C(=O)c2ccccc2C1=O)Nc1ccncc1
inactive: growth inhibition [1] 0.69% | growth inhibition [2] -3.13% | viability increase [3] 3.4% | viability [4] 98.5% | viability [5] 105% | inhibition [6] 1.6% | RAM network inhibition [7] 1.47%

CCn1c(SCC(=O)NCC2CCCO2)nc2c(c1=O)SC(C)C2 (stereo not drawn)
inactive: growth inhibition [1] -2.03% | growth inhibition [2] -29.9% | viability increase [3] -1.87% | viability [4] 103% | viability [5] 98% | inhibition [6] 0.93% | RAM network inhibition [7] 2.66%

CCN(CC)CCNC(=O)c1cn(CC)c2ccc(S(=O)(=O)N(C)C)cc2c1=O
inactive: growth inhibition [1] 0.365% | growth inhibition [2] 8.34% | viability increase [3] -1.41% | viability [4] 106% | viability [5] 101% | inhibition [6] 2.2% | RAM network inhibition [7] 2.04%

CCOC(=O)c1ccc(NC(=O)c2nn(C)cc2Br)cc1
inactive: growth inhibition [1] -7.53% | growth inhibition [2] -10.1% | viability increase [3] -1.34% | viability [4] 101% | viability [5] 105% | inhibition [6] 0.925% | RAM network inhibition [7] 6.88%

CCCCNC(=O)c1ccc2nc(-c3ccco3)c(-c3ccco3)nc2c1
inactive: growth inhibition [1] -4.73% | growth inhibition [2] -6.49% | viability increase [3] -1.69% | viability [4] 104% | viability [5] 97.5% | inhibition [6] 1.85% | RAM network inhibition [7] 1.63%

COCCCNC(=O)c1c(F)c(F)c(F)c(F)c1F
inactive: growth inhibition [1] -11.2% | growth inhibition [2] -2.95% | viability increase [3] -1.94% | viability [4] 95.7% | viability [5] 92.9% | inhibition [6] 0.09% | RAM network inhibition [7] -0.98%

CCc1nccn1S(=O)(=O)c1ccc(OC)c(OC)c1
inactive: growth inhibition [1] -17.4% | growth inhibition [2] -10% | viability increase [3] -0.29% | viability [4] 100% | viability [5] 93.3% | inhibition [6] 1.67% | RAM network inhibition [7] 0.47%

Cc1c(C(=O)NCC2CCCO2)oc2ccc(S(=O)(=O)N3CCCCC3)cc12 (stereo not drawn)
inactive: growth inhibition [1] -15.5% | growth inhibition [2] -9.72% | viability increase [3] -0.95% | viability [4] 89.9% | viability [5] 92.1% | inhibition [6] 2.4% | RAM network inhibition [7] 1.2%

COC(=O)c1cc(OC)c(OC)cc1NC(=O)C1CCCO1 (stereo not drawn)
inactive: growth inhibition [1] -6.67% | growth inhibition [2] 1.77% | viability increase [3] -0.93% | viability [4] 105% | viability [5] 99.8% | inhibition [6] 0.545% | RAM network inhibition [7] 4.85%

Cn1c(Cn2c(=O)sc3ccccc32)nnc1SCC(=O)N1CCN(c2ccccc2)CC1
inactive: growth inhibition [1] 0.845% | growth inhibition [2] 24.3% | viability increase [3] -0.95% | viability [4] 100% | viability [5] 96.6% | inhibition [6] 0.04% | RAM network inhibition [7] 3.66%

O=C(c1ccccc1C(=O)N1CCN(c2ccccc2F)CC1)N1CCN(c2ccccc2F)CC1
inactive: growth inhibition [1] -6.81% | growth inhibition [2] -15.5% | viability increase [3] -0.42% | viability [4] 61.6% | viability [5] 68.2% | inhibition [6] 1.44% | RAM network inhibition [7] 11.2%

COc1ccccc1N1CCN(C(=O)CN(c2ccccc2OC)S(=O)(=O)c2ccccc2)CC1
inactive: growth inhibition [1] -0.685% | growth inhibition [2] -7.83% | viability increase [3] -1.57% | viability [4] 87.5% | viability [5] 83.9% | inhibition [6] 0.845% | RAM network inhibition [7] 4.88%

COc1c(C)cc(Br)cc1C(=O)Nc1cccc(-c2nc3ncccc3o2)c1
inactive: growth inhibition [1] -0.485% | growth inhibition [2] 15% | viability increase [3] -4.84% | viability [4] 55.6% | viability [5] 46.5% | inhibition [6] 2.24% | RAM network inhibition [7] 7.82%

CCOC(=O)N1CCc2c(sc(NC(C)=O)c2C(N)=O)C1
inactive: growth inhibition [1] -5.06% | growth inhibition [2] -16.1% | viability increase [3] -1.9% | viability [4] 103% | viability [5] 99.3% | inhibition [6] 1.6% | RAM network inhibition [7] 0.58%

Cc1cccc(-c2nc(CS(=O)CC(=O)N3CCc4ccccc4C3)c(C)o2)c1 (stereo not drawn)
inactive: growth inhibition [1] 0.13% | growth inhibition [2] 20.1% | viability increase [3] -4.54% | viability [4] 84.8% | viability [5] 88.8% | inhibition [6] 0.385% | RAM network inhibition [7] 3.23%

CSc1nc(C)cc(SCCO)n1
inactive: growth inhibition [1] -3.2% | growth inhibition [2] 8.15% | viability increase [3] -1.79% | viability [4] 105% | viability [5] 102% | inhibition [6] 0.695% | RAM network inhibition [7] 0.46%

O=C(c1c(Cl)nc2sccn12)N1CCCc2ccccc21
inactive: growth inhibition [1] -2.11% | growth inhibition [2] -6.31% | viability increase [3] -0.71% | viability [4] 100% | viability [5] 98.2% | inhibition [6] 2.37% | RAM network inhibition [7] 1.4%

Cn1c(NCc2ccccc2Cl)nc2ccccc21
inactive: growth inhibition [1] -5.4% | growth inhibition [2] -11.6% | viability increase [3] 0.98% | viability [4] 97.5% | viability [5] 92.8% | inhibition [6] 0.3% | RAM network inhibition [7] 1.78%

CCOC(=O)CSc1n[nH]c(-c2ccco2)n1
inactive: growth inhibition [1] -16.1% | growth inhibition [2] -17% | viability increase [3] -1.01% | viability [4] 93.8% | viability [5] 102% | inhibition [6] 0.85% | RAM network inhibition [7] 4.21%

Clc1ccc(NCn2cncn2)nc1
inactive: growth inhibition [1] 12.6% | growth inhibition [2] 7.94% | viability increase [3] -1.55% | viability [4] 96.5% | viability [5] 93.5% | inhibition [6] 2.67% | RAM network inhibition [7] 3.18%
